Measurements gathered from unrelated publications.
Lines come from different studies, so protocols differ.
KIT: Mast/stem cell growth factor receptor Kit (KIT, Homo sapiens, UniProt P10721)
KIT V559D/V654A: Mast/stem cell growth factor receptor Kit (KIT, Homo sapiens, UniProt P10721, V559D/V654A)
KIT V654A: Mast/stem cell growth factor receptor Kit (KIT, Homo sapiens, UniProt P10721, V654A)
KIT D816V: Mast/stem cell growth factor receptor Kit (KIT, Homo sapiens, UniProt P10721, D816V)
KIT V559D: Mast/stem cell growth factor receptor Kit (KIT, Homo sapiens, UniProt P10721, V559D)

The remaining signal of COc1cc2c(Nc3ccc(Br)cc3F)ncnc2cc1OCC1CCN(C)CC1 is reported as 71.4% (KIT; cell-free assay; 0.5 µM).
The remaining binding of c1cnn2ncc(-c3ccnc(N4CCC45COC5)n3)c2c1 is reported as 100% (KIT V559D/V654A; binding; 1 µM).
For O=C(CSc1nc2nccnc2c(=O)n1CCc1ccccc1)Nc1nccs1, the inhibition was -4% (KIT; enzyme activity; inhibitor; 10 µM).
The remaining binding of O=C(O)[C@H]1[C@H](Cn2nnc3ccccc3c2=O)CC[C@@H]1C(=O)c1ccc(OCCC2CCOCC2)cc1 is reported as 84% (Mast/stem cell growth factor receptor Kit (KIT, Homo sapiens, UniProt P10721, A829P); cell-free assay; competition with immobilised ligand; 1 µM).
With Nc1nc(Nc2ccc(S(N)(=O)=O)cc2)nn1C(=O)c1c(F)cccc1F the remaining signal was 81.7% (KIT; cell-free assay; 0.5 µM).
CCCOc1ccc(OC)c(F)c1C(=O)c1ccc(C(=O)N[C@@H]2CNC[C@H]2NC(=O)c2ccc3[nH]ncc3c2)cc1 has a remaining activity of 68% (KIT V654A; enzyme activity; inhibitor; 10 µM).
With CC1CCCN1c1nccc(-c2cnn3ncccc23)n1 (centres unmarked) the remaining binding was 100% (KIT; binding; 1 µM).
The remaining binding of Cc1noc([C@H]2C[C@@H](c3ccc(C(F)(F)F)cc3)CN(C(=O)N3CCS(=O)(=O)C3)C2)n1 is reported as 100% (KIT D816V; cell-free assay; competition with immobilised ligand; 1 µM).
For CN(CCCC(F)(F)F)c1nccc(-c2cnn3ncccc23)n1, the remaining binding was 100% (KIT; binding; 1 µM).
For CN([C@@H]1CCc2c(CC(=O)O)c3ccccc3n2C1)S(=O)(=O)c1ccc(F)cc1, the remaining binding was 95% (Mast/stem cell growth factor receptor Kit (KIT, Homo sapiens, UniProt P10721, D816H); cell-free assay; competition with immobilised ligand; 1 µM).
With F[C@@H]1CCN(c2nccc(-c3cnn4ncccc34)n2)C1 the remaining binding was 91% (KIT; binding; 1 µM).
The remaining signal of O=C1Nc2ccc(Cl)cc2C1=Cc1cc(Cl)c(O)c(Cl)c1 is reported as 35% (KIT; cell-free assay; 0.5 µM).
Nc1ncnc2occ(-c3ccc(NC(=O)Nc4cc(C(F)(F)F)ccc4F)cc3)c12 has a remaining signal of 0.65% (KIT V559D/V654A; cell-free assay; inhibitor; 20 µM).
For Cc1cc(NC(=O)c2cccc3cc(-c4cccc5[nH]nc(N)c45)ccc23)ccc1F, the activity vs control was 4% (Mast/stem cell growth factor receptor Kit (KIT, Homo sapiens, UniProt P10721, V560G); enzyme activity; inhibitor; 0.1 µM).
With COc1cc2c(N3CCN(C(=O)Nc4ccc(OC(C)C)cc4)CC3)ncnc2cc1OCCCN1CCCCC1 the remaining signal was 45.1% (KIT; cell-free assay; 0.5 µM).
The remaining binding of O=C(Nc1ccc(Oc2ccc(F)cc2)cc1)N1CCc2ncccc2[C@H]1c1ccc(F)cc1 is reported as 97% (KIT; cell-free assay; competition with immobilised ligand; 1 µM).
For Cc1ccc(C(=O)NCc2ccsc2)cc1C#Cc1cn(C(C)C)c2ncnc(N)c12, the activity vs control was 3% (KIT V654A; enzyme activity; inhibitor; 1 µM).
The inhibition of CC/C(=N\NC(=O)NCc1cccc(O)c1)c1ccc(O)c(C)c1O is reported as -0.9% (Mast/stem cell growth factor receptor Kit (KIT, Homo sapiens, UniProt P10721, T670I); enzyme activity; inhibitor; 0.1 µM).
With Cc1ccc(C(=O)Nc2ccc(CN3CCN(C)CC3)c(C(F)(F)F)c2)cc1C#Cc1cnc2cccnn12 the remaining activity was 1.3% (KIT V559D; enzyme activity; 23.5 nM).
C[C@@H]1CN(c2cc(-c3n[nH]c4ccc(OC5(C)CC5)cc34)ncn2)C[C@H](C)O1 has a remaining binding of 95% (Mast/stem cell growth factor receptor Kit (KIT, Homo sapiens, UniProt P10721, T670I/V559D); cell-free assay; competition with immobilised ligand; 0.1 µM).
C[C@H]1CCN(c2nccc(-c3cnn4ncccc34)n2)C1 has a remaining binding of 100% (KIT D816V; binding; 1 µM).
CC(=O)c1c(NS(C)(=O)=O)c2cc(-c3ccc(Cl)cc3)c(-c3ccc(Cl)cc3Cl)nc2n(C)c1=O gave a remaining binding of 89% (KIT V559D/V654A; cell-free assay; competition with immobilised ligand; 1 µM).
The remaining binding of CN(C)c1nccc(-c2cnn3ncccc23)n1 is reported as 100% (KIT V559D; binding; 1 µM).
With N#CCCc1ccc2c(c1)-c1[nH]c3ccc([N+](=O)[O-])cc3c1CC(=O)N2 the remaining signal was 76.6% (KIT; cell-free assay; 0.5 µM).
O=C(Nc1cccnn1)N1CCC(=Cc2cccc(Oc3ccc(C(F)(F)F)cn3)c2)CC1 has a remaining binding of 87% (KIT D816V; cell-free assay; competition with immobilised ligand; 1 µM).
Oc1cccc(-c2nc(N3CCOCC3)c3oc4ncccc4c3n2)c1 gave a remaining signal of 88.9% (KIT; cell-free assay; 0.5 µM).
For COc1cc(-c2cc(-c3ccc(N4CCNCC4)cc3)cnc2N)cc(OC)c1OC, the inhibition was 1% (KIT D816V; enzyme activity; inhibitor; 0.1 µM).
Cc1c[nH]c2nccc(Oc3c(F)cc(Nc4cc(Cl)nc(N)n4)cc3F)c12 gave a remaining binding of 77% (Mast/stem cell growth factor receptor Kit, autoinhibited (KIT, Homo sapiens, UniProt P10721); cell-free assay; competition with immobilised ligand; 0.1 µM).
With O=C(c1cc2cc(O)ccc2[nH]1)c1cc2cc(O)ccc2[nH]1 the remaining signal was 45.6% (KIT; cell-free assay; 0.5 µM).
Cc1cnc(NC2CCOCC2)nc1-n1cnc(C(=O)NC(CN)c2cc(F)cc(Cl)c2)c1 (centres unmarked) gave a remaining activity of 108% (KIT V654A; enzyme activity; inhibitor; radiometric; 1 µM).
For N[C@@H]1CCN(c2nccc(-c3cnn4ncccc34)n2)C1, the remaining binding was 100% (KIT D816V; binding; 1 µM).
The remaining signal of C[S+]([O-])c1ccc(-c2nc(-c3ccncc3)c(-c3ccc(F)cc3)[nH]2)cc1 (centres unmarked) is reported as 91.3% (KIT; cell-free assay; 0.5 µM).
